{"data": "Results gathered from unrelated publications", "effect on": "cell growth or viability"}
{"SMILES": "C#Cc1nc(C2=C(C)C(OC(=O)CCC)/C(=N/OC(=O)CCC)C2)cs1 (stereo not shown)", "cell line": "U2OS", "measurement": "CC50", "result": "5950 nM"}
{"SMILES": "COc1cc2ncnc(Nc3ccc4c(c3)/C(=C/c3cccc(Cl)c3)C(=O)N4C)c2cc1OC", "cell line": "H22", "technique": "MTT", "measurement": "IC50", "result": "3840 nM"}
{"SMILES": "Cc1cc(NC(=O)C=Cc2ccccc2)cc(-c2ccnc(N3CCC(O)CC3)c2)c1", "cell line": "HeLa", "technique": "MTT", "tested at": "5 µM", "measurement": "inhibition", "result": "26.6%"}
{"SMILES": "C[C@@H]1CC[C@@H]([C@@](O)(CNCc2ccccc2)COCc2ccc(F)cc2)[C@H](OCc2ccc(F)cc2)C1", "cell line": "HeLa", "technique": "MTT", "tested at": "10 µM", "time": "72 h", "measurement": "inhibition", "result": "96%"}
{"SMILES": "Cc1c(C(=O)O)ccc2c3n(nc12)[C@@H]1[C@H](C3)N(CC2CC2)[C@@]2(C(=O)Nc3cc(Cl)ccc32)[C@H]1c1cccc(Cl)c1F", "cell line": "U2OS", "technique": "resazurin", "measurement": "GI50", "result": "> 2000 nM"}
{"SMILES": "Cc1nc(Nc2ccc3c(c2)/C(=C/c2ccccc2Cl)C(=O)N3)c2ccccc2n1", "cell line": "H22", "technique": "MTT", "measurement": "IC50", "result": "2140 nM"}
{"SMILES": "COc1ccc(COC[C@@](O)(CNCc2ccc(F)cc2)[C@@H]2CC[C@@H](C)C[C@H]2OCc2ccc(OC)cc2)cc1", "cell line": "HeLa", "technique": "MTT", "tested at": "10 µM", "time": "72 h", "measurement": "inhibition", "result": "95%"}
{"SMILES": "C=CC(=O)NC1CCN(c2ncc3ncnc(Nc4ccc(Oc5ccc6c(c5)ncn6C)c(C)c4)c3n2)CC1", "cell line": "LS-411N", "measurement": "EC50", "result": "11.6 nM"}
{"SMILES": "C[C@@H]1CC[C@@H]([C@](C)(O)CNCc2cccc3ccccc23)[C@H](OCc2ccccc2)C1", "cell line": "HeLa", "technique": "MTT", "tested at": "30 µM", "time": "72 h", "measurement": "inhibition", "result": "86.8%"}
{"SMILES": "O=C(C=Cc1cccc(F)c1)Nc1cc(-c2ccnc(N3CCC(O)CC3)c2)ccn1", "cell line": "HeLa", "technique": "MTT", "tested at": "5 µM", "measurement": "inhibition", "result": "82.7%"}
{"SMILES": "CCN1[C@@H](C(=O)NC23CCC(C(=O)O)(CC2)CC3)[C@H](c2cccc(Cl)c2F)[C@]2(C(=O)Nc3cc(Cl)ccc32)C12CCCCC2", "cell line": "U2OS", "technique": "resazurin", "time": "72 h", "measurement": "GI50", "result": "703 nM"}
{"SMILES": "Cc1cccc(/C=C/C(=O)Nc2cc(-c3ccnc(N4CCC(O)CC4)c3)ccn2)c1", "cell line": "HeLa", "technique": "MTT", "tested at": "5 µM", "measurement": "inhibition", "result": "74.2%"}
{"SMILES": "COc1cccc(CNC[C@@](C)(O)[C@@H]2CC[C@@H](C)C[C@H]2OCc2ccccc2)c1", "cell line": "HeLa", "technique": "MTT", "tested at": "30 µM", "time": "72 h", "measurement": "inhibition", "result": "97.9%"}
{"SMILES": "O=C(C=Cc1ccccc1)Nc1cc(-c2ccnc(N3CCOCC3)c2)ccn1", "cell line": "HeLa", "technique": "MTT", "tested at": "5 µM", "measurement": "inhibition", "result": "74%"}
{"SMILES": "C=C(C)[C@@H]1CC[C@@H](C)C[C@H]1OCc1ccc(OC)cc1", "cell line": "HeLa", "technique": "MTT", "tested at": "30 µM", "time": "72 h", "measurement": "inhibition", "result": "54%"}
{"SMILES": "O=C(C=Cc1ccccc1)Nc1cc(-c2ccnc(N3CCC(O)CC3)c2)ccn1", "cell line": "HeLa", "technique": "MTT", "tested at": "5 µM", "measurement": "inhibition", "result": "75.2%"}
{"SMILES": "C[C@@H]1CC[C@@H]([C@](C)(O)Cn2cnc3ccccc32)[C@H](OCc2ccccc2)C1", "cell line": "HeLa", "technique": "MTT", "tested at": "10 µM", "time": "72 h", "measurement": "inhibition", "result": "32.1%"}
{"SMILES": "Cc1nc(N(C)c2ccc3c(c2)/C(=C/c2ccccc2Cl)C(=O)N3C)c2ccccc2n1", "cell line": "H22", "technique": "MTT", "measurement": "IC50", "result": "8980 nM"}
{"SMILES": "Cc1cccc(/C=C/C(=O)Nc2cccc(-c3ccnc(N4CCC(O)CC4)c3)c2)c1", "cell line": "HeLa", "technique": "MTT", "tested at": "5 µM", "measurement": "inhibition", "result": "54.9%"}
